# Measured values as given in ChEMBL document CHEMBL1909507, “Substituted phenyl 4-(2-oxoimidazolidin-1-yl)benzenesulfonamides as antimitotics. Antiproliferative, antiangiogenic and antitumoral activity, and quantitative structure-activity relationships” (Eur J Med Chem, 2011).
# The source made the active and inactive calls. No cut-off for these calls is given here.
# Key:
# [1] = test system: HT-29; assay: Antiproliferative activity against human HT-29 cells after 48 hrs by SRB assay; format: functional, cell-based; conditions: HT-29, 48 h
# Outline: (§1)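 Adherent cells were seeded per line (e.g. HT-29 5000, M21 3500, MCF7 7500, CHO and CHO-VV 3-2 and CHO-TAX 5-6 1000 cells/well) and grown 24 h at 37 °C, 5% CO₂. DMSO-solubilized drug was diluted in medium and added at 1000–0.98 nM for 48 h. Cells were fixed with cold 10% TCA and stained with 0.1% sulforhodamine B, with absorbance read at 530–565 nm.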
# [2] = test system: M21; assay: Antiproliferative activity against human M21 cells after 48 hrs by SRB assay; format: functional, cell-based; conditions: M21, 48 h; outline: as §1
# [3] = test system: MCF7; assay: Antiproliferative activity against human MCF7 cells after 48 hrs by SRB assay; format: functional, cell-based; conditions: MCF7, 48 h; outline: as §1
# [4] = test system: CHO-TAX 5-6; assay: Ratio of IC50 for paclitaxel-resistant CHO-TAX 5-6 cells to IC50 for CHO cells; format: functional, Cricetulus griseus
# Outline: (§2)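 Each ratio is the IC50 in the resistant line divided by the IC50 in its parental line (CHO for CHO-TAX 5-6 and CHO-VV 3-2; CEM for CEM-VLB).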
# [5] = test system: CHO-VV 3-2; assay: Ratio of IC50 for colchicine and vinblastine-resistant CHO-VV 3-2 cells to IC50 for CHO cells; format: functional, Cricetulus griseus; outline: as §2
# [6] = Antiproliferative activity against human multidrug-resistant CEM/VLB cells after 48 hrs by SRB assay; format: functional
# [7] = test system: CCRF-CEM; assay: Ratio of IC50 for human multidrug-resistant CEM/VLB cells to IC50 for human CEM cells; format: functional; outline: as §2
# [8] = Antiproliferative activity against mouse B16F0 after 48 hrs by SRB assay
# [9] = Antiproliferative activity against mouse P388D1 after 48 hrs by SRB assay; conditions: P388D1, 48 h
# [10] = test system: MDA-MB-231; assay: Displacement of N,N'-ethylenebis(iodoacetamide) from beta-tubulin colchicine-binding site in human MDA-MB-231 cells at 1000 times IC50 preincubated for 2 hrs before N,N'-ethylenebis(iodoacetamide) addition measured after 1.5 hrs by chemiluminescence assay; format: cell-based
# Outline: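 EBI (100, final) was added for 1.5 h at 37 °C with drug present; control was 0.5% DMSO. Sonicated lysates (20 µg protein) were run on 10% SDS-PAGE and blotted with anti-β-tubulin TUB 2.1. The β-tubulin–EBI adduct was scored by ECL.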
Structure (SMILES),IC50 [1],IC50 [3],IC50 [2],also measured
CCc1ccc(NS(=O)(=O)c2ccc(N3CCNC3=O)cc2)cc1,660 nM,810 nM,480 nM,
Cc1ccc(NS(=O)(=O)c2ccc(N3CCNC3=O)cc2)cc1C,230 nM,230 nM,94 nM,
CC(C)(C)c1ccc(NS(=O)(=O)c2ccc(N3CCNC3=O)cc2)cc1,> 1000 nM,> 1000 nM,> 1000 nM,
CC[C@]1(O)C[C@@H]2CN(CCc3c([nH]c4ccccc34)[C@@](C(=O)OC)(c3cc4c(cc3OC)N(C)[C@H]3[C@@](O)(C(=O)OC)[C@H](OC(C)=O)[C@]5(CC)C=CCN6CC[C@]43[C@@H]65)C2)C1 [VINBLASTINE],,,,Ratio IC50 [4]: 0.41; Ratio IC50 [5]: 3.9; IC50 [6]: 600 nM; Ratio IC50 [7]: 1579; IC50 [8]: 0.099 nM; IC50 [9]: 1.8 nM
COc1ccc(NS(=O)(=O)c2ccc(N3CCNC3=O)cc2)cc1,800 nM,> 1000 nM,580 nM,
CCCCc1ccc(NS(=O)(=O)c2ccc(N3CCNC3=O)cc2)cc1,610 nM,770 nM,450 nM,
O=C1NCCN1c1ccc(S(=O)(=O)Nc2ccc3c(c2)OCO3)cc1,280 nM,460 nM,190 nM,
O=C(CI)NCCNC(=O)CI,,,,Activity [10]: inactive
O=C1NCCN1c1ccc(S(=O)(=O)Nc2ccc(C3CCCCC3)cc2)cc1,> 1000 nM,> 1000 nM,> 1000 nM,
O=C1NCCN1c1ccc(S(=O)(=O)Nc2ccc(Cl)cc2)cc1,220 nM,170 nM,90 nM,
COc1cc2c(c(OC)c1OC)-c1ccc(OC)c(=O)cc1[C@@H](NC(C)=O)CC2 [COLCHICINE],,,,IC50 [6]: 360 nM; IC50 [8]: 13 nM; IC50 [9]: 28 nM
O=C1NCCN1c1ccc(S(=O)(=O)Nc2ccc(I)cc2)cc1,650 nM,600 nM,260 nM,
O=C1NCCN1c1ccc(S(=O)(=O)Nc2ccc3c(c2)Cc2ccccc2-3)cc1,450 nM,480 nM,370 nM,
O=C1NCCN1c1ccc(S(=O)(=O)Nc2ccc(F)c(F)c2)cc1,350 nM,620 nM,220 nM,
O=C1NCCN1c1ccc(S(=O)(=O)Nc2ccc(OC(F)F)cc2)cc1,650 nM,760 nM,410 nM,
Cc1ccc(NS(=O)(=O)c2ccc(N3CCNC3=O)cc2)c(C)c1,180 nM,230 nM,150 nM,
CC(=O)O[C@H]1C(=O)[C@@]2(C)[C@H]([C@H](OC(=O)c3ccccc3)[C@]3(O)C[C@H](OC(=O)[C@H](O)[C@@H](NC(=O)c4ccccc4)c4ccccc4)C(C)=C1C3(C)C)[C@]1(OC(C)=O)CO[C@@H]1C[C@@H]2O [PACLITAXEL],,,,IC50 [8]: 28 nM; IC50 [9]: 35 nM
COc1ccc(NS(=O)(=O)c2ccc(N3CCNC3=O)cc2)cc1OC,520 nM,610 nM,340 nM,

# Continued, in another order:
IC50 [1],IC50 [3],Structure (SMILES),IC50 [2],also measured
200 nM,220 nM,O=C1NCCN1c1ccc(S(=O)(=O)Nc2cccc(Oc3ccccc3)c2)cc1,83 nM,
370 nM,690 nM,O=C1NCCN1c1ccc(S(=O)(=O)Nc2ccc(F)cc2)cc1,230 nM,
200 nM,280 nM,Cc1ccccc1NS(=O)(=O)c1ccc(N2CCNC2=O)cc1,150 nM,
> 1000 nM,> 1000 nM,CCCCCCCc1ccc(NS(=O)(=O)c2ccc(N3CCNC3=O)cc2)cc1,> 1000 nM,
990 nM,> 1000 nM,CCCCCc1ccc(NS(=O)(=O)c2ccc(N3CCNC3=O)cc2)cc1,870 nM,
> 1000 nM,> 1000 nM,N#CCc1ccc(NS(=O)(=O)c2ccc(N3CCNC3=O)cc2)cc1,> 1000 nM,
630 nM,870 nM,CCCCOc1ccc(NS(=O)(=O)c2ccc(N3CCNC3=O)cc2)cc1,580 nM,
> 1000 nM,> 1000 nM,CC(C)(C)c1cc(NS(=O)(=O)c2ccc(N3CCNC3=O)cc2)cc(C(C)(C)C)c1,> 1000 nM,
300 nM,240 nM,O=C1NCCN1c1ccc(S(=O)(=O)Nc2ccc(Br)cc2)cc1,130 nM,
280 nM,470 nM,O=C1NCCN1c1ccc(S(=O)(=O)Nc2ccccc2)cc1,200 nM,
190 nM,230 nM,Cc1cccc(NS(=O)(=O)c2ccc(N3CCNC3=O)cc2)c1C,110 nM,
550 nM,770 nM,COc1ccccc1NS(=O)(=O)c1ccc(N2CCNC2=O)cc1,300 nM,
> 1000 nM,> 1000 nM,CCCCCCOc1ccc(NS(=O)(=O)c2ccc(N3CCNC3=O)cc2)cc1,> 1000 nM,
480 nM,610 nM,Cc1ccc(NS(=O)(=O)c2ccc(N3CCNC3=O)cc2)cc1,260 nM,
> 1000 nM,> 1000 nM,CCC(C)c1ccc(NS(=O)(=O)c2ccc(N3CCNC3=O)cc2)cc1 (stereo not given),> 1000 nM,
190 nM,240 nM,O=C1NCCN1c1ccc(S(=O)(=O)Nc2ccc3c(c2)CCC3)cc1,130 nM,
240 nM,350 nM,CCc1ccccc1NS(=O)(=O)c1ccc(N2CCNC2=O)cc1,180 nM,
